Laboratory results published in ChEMBL document CHEMBL1255462, “Antiviral activity of a small-molecule inhibitor of filovirus infection” (Antimicrob Agents Chemother, 2010).
The source made the active and inactive calls. No cut-off for these calls is given here.

Columns and labels:
Mus musculus [1] = assay: Toxicity in Ebola-like viruses infected in C57BL/6 mouse spleen assessed as mild lymphocytolysis at 10 mg/kg, ip single dose measured after 4 days; type: organism-based; set-up: dose 10 mg/kg, route intraperitoneal; conditions: in vivo, 96 h
[2] = Cytotoxicity against MDCK cells after 72 hrs; type: cell-based, Canis lupus familiaris; conditions: dog
In short: (§1)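 Confluent monolayers were treated in triplicate with serially diluted compound at 0.0018 to 320 µM for 72 h. Viability was read by CellTiter Glo luminescence, and CC50 was determined.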

Ebolavirus [3] = assay: Antiviral activity against Ebola-like viruses infected in C57BL/6 mouse liver assessed as reduction in viral burden at 10 mg/kg, ip single dose; type: functional; conditions: route intraperitoneal
Ebolavirus [4] = assay: Antiviral activity against Ebola-like viruses infected in C57BL/6 mouse assessed as serum alanine aminotransferase at 10 mg/kg, ip after 24 hrs measured on 2 days postinfection; type: functional; conditions: route intraperitoneal
In short: (§2)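 C57BL/6 mice received 10 mg/kg i.p. in saline, or vehicle, 24 h postinfection. Five mice per group were sacrificed on days 2, 4 and 6. Serum was frozen at -70°C until all samples were collected, then assayed for ALT, AST and ALP (U/liter). Values are group means compared with vehicle.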

Mus musculus [5] = assay: Toxicity in Ebola-like viruses infected in C57BL/6 mouse assessed as mild hepatitis with hepatocellular necrosis at 10 mg/kg, ip single dose measured after 4 days; type: organism-based; set-up: dose 10 mg/kg, route intraperitoneal; conditions: in vivo, 96 h
Ebolavirus [6] = assay: Antiviral activity against Ebola-like viruses infected in C57BL/6 mouse assessed as increase in mouse survival at 5 mg/kg, ip single injection; type: functional; conditions: route intraperitoneal
In short: (§3)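 Compound given once i.p. in 0.9% saline at day 1 postinfection, with vehicle-treated controls. Health and mortality recorded twice daily for 14 days. Animals surviving 14 days were scored as protected, and survival curves were compared by Kaplan-Meier analysis.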

Ebolavirus [7] = assay: Antiviral activity against Ebola-like viruses infected in C57BL/6 mouse assessed as serum aspartate aminotransferase at 10 mg/kg, ip after 24 hrs measured on 6 days postinfection; type: functional; conditions: route intraperitoneal; in short: as §2
Ebolavirus [8] = assay: Antiviral activity against Zaire ebolavirus expressing GFP in african green monkey Vero E6 cells at >=0.8 uM after 48 hrs by standard plaque assay; type: functional
Ebolavirus [9] = assay: Antiviral activity against Ebola-like viruses infected in C57BL/6 mouse kidney assessed as reduction in viral burden at 10 mg/kg, ip single dose; type: functional; conditions: route intraperitoneal
[10] = Antiviral activity against Lake Victoria marburgvirus - Ravn in overnight pretreated african green monkey Vero E6 cells after 48 hrs by standard virus yield reduction assay; type: functional, cell-based; conditions: Kenya, 1987, Vero
Ebolavirus [11] = assay: Antiviral activity against Ebola-like viruses infected in C57BL/6 mouse assessed as serum alkaline phosphatase at 10 mg/kg, ip after 24 hrs measured on 6 days postinfection; type: functional; conditions: route intraperitoneal; in short: as §2
[12] = Cytotoxicity against human HEK293 cells after 72 hrs; type: cell-based; in short: as §1
Marburgvirus [13] = assay: Antiviral activity against Marburgvirus infected in BALB/C mouse assessed as protection against virus challenge at 10 mg/kg, ip measured for 14 days; type: functional, organism-based; set-up: dose 10 mg/kg; in short: as §3
Ebolavirus [14] = assay: Antiviral activity against Ebola-like viruses infected in C57BL/6 mouse assessed as serum alkaline phosphatase at 10 mg/kg, ip after 24 hrs measured on 2 days postinfection; type: functional; conditions: route intraperitoneal; in short: as §2
Ebolavirus [15] = assay: Antiviral activity against Ebola-like viruses infected in C57BL/6 mouse spleen assessed as reduction in viral burden at 10 mg/kg, ip single dose; type: functional; conditions: route intraperitoneal
[16] = Cytotoxicity against human PBMC after 72 hrs; type: cell-based; conditions: PBMC (peripheral blood mononuclear cells)
[17] = Cytotoxicity against human Hep2 cells after 72 hrs; type: cell-based, HEp-2; in short: as §1
Marburgvirus [18] = assay: Antiviral activity against Marburgvirus infected in BALB/C mouse assessed as protection against virus challenge at 5 mg/kg, ip administered 1 day postinfection; type: functional; conditions: route intraperitoneal; in short: as §3
[19] = Antiviral activity against Lake Victoria marburgvirus - Ci67 in overnight pretreated african green monkey Vero E6 cells at 10 uM after 48 hrs by standard virus yield reduction assay; type: functional; set-up: scale not given: the % may be the effect or the level left
Ebolavirus [20] = assay: Antiviral activity against Ebola-like viruses infected in C57BL/6 mouse assessed as serum alanine aminotransferase at 10 mg/kg, ip after 24 hrs measured on 6 days postinfection; type: functional; conditions: route intraperitoneal; in short: as §2
Ebolavirus [21] = assay: Antiviral activity against Sudan ebolavirus expressing GFP in african green monkey Vero E6 cells after 48 hrs by standard plaque assay; type: functional, cell-based; conditions: Orthoebolavirus
Ebolavirus [22] = assay: Antiviral activity against Ebola-like viruses infected in C57BL/6 mouse assessed as serum aspartate aminotransferase at 10 mg/kg, ip after 24 hrs measured on 2 days postinfection; type: functional; conditions: route intraperitoneal; in short: as §2
[23] = Antiviral activity against Lake Victoria marburgvirus - Ravn in overnight pretreated african green monkey Vero E6 cells at 25 uM after 48 hrs by standard virus yield reduction assay; type: functional; set-up: scale not given: the % may be the effect or the level left
[24] = Antiviral activity against Lake Victoria marburgvirus - Ci67 in overnight pretreated african green monkey Vero E6 cells after 48 hrs by standard virus yield reduction assay; type: functional
[25] = Cytotoxicity against african green monkey Vero E6 cells after 72 hrs; type: cell-based; conditions: chlorocebus sabaeus; in short: as §1
Ebolavirus [26] = assay: Antiviral activity against Ebola-like viruses infected in C57BL/6 mouse assessed as serum alkaline phosphatase at 10 mg/kg, ip after 24 hrs measured on 4 days postinfection; type: functional; conditions: route intraperitoneal; in short: as §2
Ebolavirus [27] = assay: Antiviral activity against Ebola-like viruses infected in C57BL/6 mouse assessed as serum alanine aminotransferase at 10 mg/kg, ip after 24 hrs measured on 4 days postinfection; type: functional; conditions: route intraperitoneal; in short: as §2
Ebolavirus [28] = assay: Antiviral activity against Ebola-like viruses infected in C57BL/6 mouse assessed as serum aspartate aminotransferase at 10 mg/kg, ip after 24 hrs measured on 4 days postinfection; type: functional; conditions: route intraperitoneal; in short: as §2
Ebolavirus [29] = assay: Antiviral activity against Zaire ebolavirus expressing GFP in african green monkey Vero E6 cells after 48 hrs by standard plaque assay; type: functional, cell-based
[30] = Cytotoxicity against human A549 cells after 72 hrs; type: cell-based; in short: as §1

Compound: N=C(N)c1ccc2oc(/C=C/c3nc4cc(C(=N)N)ccc4[nH]3)cc2c1
- Activity (Mus musculus [1]): Toxic
- CC50 at 72 h [2]: ≥ 50 µM
- log10cfu (Ebolavirus [3]): 1
- Activity (Ebolavirus [4]): 148 U/L
- Activity (Mus musculus [5]): Toxic
- Activity (Ebolavirus [6]): 60%
- Activity (Ebolavirus [7]): 207 U/L
- inhibition (INH) (Ebolavirus [8]): >=0.8%
- log10cfu (Ebolavirus [9]): 1
- EC50 [10]: 2.5 µM
- Activity (Ebolavirus [11]): 67 U/L
- CC50 at 72 h [12]: ≥ 50 µM
- Activity (Marburgvirus [13]): Active
- Activity (Ebolavirus [14]): 57 U/L
- log10cfu (Ebolavirus [15]): 1
- CC50 at 72 h [16]: ≥ 50 µM
- CC50 at 72 h [17]: ≥ 50 µM
- Activity (Marburgvirus [18]): 40%
- Activity [19]: >90%
- Activity (Ebolavirus [20]): 87 U/L
- EC50 (Ebolavirus [21]): 0.42 µM
- EC90 (Ebolavirus [21]): 0.96 µM
- Activity (Ebolavirus [22]): 237 U/L
- Activity [23]: >99.9%
- CC50 [24]: 2.5 µM
- CC50 at 72 h [25]: ≥ 50 µM
- Activity (Ebolavirus [26]): 65 U/L
- Activity (Ebolavirus [27]): 23 U/L
- Activity (Ebolavirus [28]): 54 U/L
- Activity (Ebolavirus [29]): Dose-dependent effect
- EC50 (Ebolavirus [29]; Orthoebolavirus): 0.1 µM
- EC90 (Ebolavirus [29]; Orthoebolavirus): 0.33 µM
- CC50 at 72 h [30]: ≥ 50 µM
